Experimental data from ChEMBL document CHEMBL4043282, “Discovery of the First Potent, Selective, and Orally Bioavailable Signal Peptide Peptidase-Like 2a (SPPL2a) Inhibitor Displaying Pronounced Immunomodulatory Effects In Vivo” (J Med Chem, 2018).
Converted amounts (≈) assume the structure as drawn. The source made the active and inactive calls. The calls are words filed in the database; no cut-off is given here.

Legend:
Mus musculus [1] = test: Immunomodulatory activity in mouse assessed as reduction in follicular B cells in splenocyte at 3 to 30 mg/kg administered via oral gavage bid at 8 and 16 hrs dosing interval between first and second dose respectively for 11 days measured 16 hrs post last dose on day 12 by flow cytometry; format: functional, organism-based
In short: (§1)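 Mice gavaged with compound in 0.5% MC:0.5% Tween or PEG:D5W 3:1. Spleens dissociated in GentleMACS, filtered at 40 μm, ACK red-cell lysis, counted; 1 × 10^6 splenocytes stained 30 min on ice in HBSS/2% FBS/5 mM EDTA with antimouse panels for B-cell subsets (B220, CD21, CD23, IgM, IgD) or dendritic cells (PDCA1, CD11c, MHCII, lineage markers); analyzed on Fortessa flow cytometer.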

Mus musculus [2] = test: Immunomodulatory activity in mouse assessed as reduction in transition T1 B cells in splenocyte at 3 to 30 mg/kg administered via oral gavage bid at 8 and 16 hrs dosing interval between first and second dose respectively for 11 days measured 16 hrs post last dose on day 12 by flow cytometry; format: functional, organism-based; in short: as §1
Mus musculus [3] = test: Dose normalized drug uptake in Balb/c mouse at 5 mg/kg, iv by LC/MS/MS analysis; format: ADME, organism-based; conditions: in vivo
Rattus norvegicus [4] = test: Dose normalized drug uptake in Wistar rat at 10 mg/kg, po bid measured up to 7 hrs by LC/MS/MS analysis; format: ADME, organism-based, Wister; conditions: in vivo
Salmonella typhimurium = test: Genotoxicity in Salmonella typhimurium by Ames test; format: toxicity; conditions: salmonella enterica subsp. enterica serovar typhimurium
[5] = Total plasma concentration in mouse at 10 mg/kg administered via oral gavage measured after 16 hrs post dose by LC/MS/MS analysis; format: ADME, organism-based
In short: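 Mice dosed by oral gavage in 0.5% MC:0.5% Tween or PEG:D5W 3:1. 50 μL blood taken retro-orbitally into LiHep tubes; in chronically dosed animals the trough sample came before the morning dose. Kept on ice, plasma separated by centrifugation at 2823g, 5 min, stored at −20 °C until analysis.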

Rattus norvegicus [6] = test: In vivo inhibition of SPPL2a in Lewis rat assessed as accumulation of CD74/p8 in blood at 1 mg/kg first dose administered via oral gavage followed by second dose after 8 hrs measured 16 hrs post second dose by Western blot method; format: functional, organism-based
In short: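 Rat blood (200 μL) red cells lysed with RBC lysis buffer three times, pellet lysed in Tris pH 6.8/NaCl/EDTA/Triton X-100/deoxycholate with protease inhibitors; Western blot for CD74/p8 with affinity-purified antibody specific for rat CD74/p8 at 1:200.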

[7] = Total concentration in Lewis rat blood at 10 mg/kg, po bid after 24 hrs by LC/MS/MS analysis; format: ADME, organism-based; conditions: read-out: Drug uptake
[8] = Drug uptake in Lewis rat spleen at 3 mg/kg, po bid after 24 hrs by LC/MS/MS analysis; format: ADME, organism-based; conditions: read-out: Drug uptake
[9] = Drug uptake in Lewis rat spleen at 1 mg/kg, po bid after 24 hrs by LC/MS/MS analysis; format: ADME, organism-based; conditions: read-out: Drug uptake
Mus musculus [10] = test: Immunomodulatory activity in mouse assessed as reduction in transition T2 B cells in splenocyte at 3 to 30 mg/kg administered via oral gavage bid at 8 and 16 hrs dosing interval between first and second dose respectively for 11 days measured 16 hrs post last dose on day 12 by flow cytometry; format: functional, organism-based; in short: as §1
Mus musculus [11] = test: In vivo inhibition of gamma-secretase dependent Notch1 signaling in mouse assessed as effect on Hes1 mRNA level in thymus at 3 to 30 mg/kg, po bid administered at 8 and 16 hrs dosing interval between first and second dose respectively for 11 days measured 16 hrs post last dose on day 12 by RT-PCR analysis; format: organism-based
In short: (§2)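 Thymus and jejunum excised into RNALater, 4 °C overnight, washed, frozen at −80 °C; total RNA from 10 mg tissue by MagNA Pure LC; Hes1 measured by TaqMan real-time PCR; significance by two-tailed heteroscedastic Student's t-test.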

[12] = biological target: T1, Signal peptide peptidase-like 2A (Mus musculus) (UniProt Q9JJF9); conditions: 2 uM
T1 sequence (whole entry): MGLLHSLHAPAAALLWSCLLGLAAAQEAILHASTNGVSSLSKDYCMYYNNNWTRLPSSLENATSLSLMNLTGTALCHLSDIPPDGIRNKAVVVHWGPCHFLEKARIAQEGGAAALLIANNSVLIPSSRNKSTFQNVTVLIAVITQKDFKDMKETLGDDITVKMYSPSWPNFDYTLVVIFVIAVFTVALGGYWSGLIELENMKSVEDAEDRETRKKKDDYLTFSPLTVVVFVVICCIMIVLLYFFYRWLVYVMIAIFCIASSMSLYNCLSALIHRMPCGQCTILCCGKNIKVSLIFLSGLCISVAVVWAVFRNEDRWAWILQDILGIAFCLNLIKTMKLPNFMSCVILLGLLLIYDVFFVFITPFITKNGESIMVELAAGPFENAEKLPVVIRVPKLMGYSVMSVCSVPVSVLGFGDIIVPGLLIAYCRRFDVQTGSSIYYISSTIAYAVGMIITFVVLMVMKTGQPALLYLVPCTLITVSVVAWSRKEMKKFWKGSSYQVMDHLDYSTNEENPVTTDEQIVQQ

[13] = biological target: T1, Signal peptide peptidase-like 2A (Mus musculus); conditions: 2 uM; remark: listed apart in the source
[14] = Equilibrium solubility of the compound at pH 6.8 after 24 hrs by saturation shake flask based UV-HPLC method; format: physicochemical; conditions: buffer
[15] = Total plasma concentration in mouse at 30 mg/kg, po administered as single dose after 4 hrs by LC/MS/MS analysis; format: ADME, organism-based
[16] = Total plasma concentration in mouse at 100 mg/kg, po administered as single dose after 4 hrs by LC/MS/MS analysis; format: ADME, organism-based
[17] = Stability in human liver microsomes at […] preincubated for 3 mins followed by NADPH addition measured after 1 hr in presence of GSH and [13C2-15N-glycine]-GSH by HPLC/MS method; format: ADME, microsome; conditions: read-out: Stability
[18] = Stability in mouse liver microsomes at […] preincubated for 3 mins followed by NADPH addition measured after 1 hr in presence of GSH and [13C2-15N-glycine]-GSH by HPLC/MS method; format: ADME, microsome; conditions: read-out: Stability
Mus musculus [19] = test: In vivo inhibition of SPPL2a in mouse assessed as increase in CD74/p8 accumulation in splenocytes at 10 to 100 mg/kg, po administered as single dose measured after 4 hrs by Western blot method; format: functional, organism-based
[20] = Volume of distribution at steady state in Balb/c mouse at 5 mg/kg, iv by LC/MS/MS analysis; format: ADME, organism-based; conditions: in vivo, read-out: Vdss
[21] = biological target: T2, Signal peptide peptidase-like 2A (Mus musculus, UniProt Q9JJF9); test: Inhibition of SPPL2a in mouse whole blood assessed as increase in CD74/p8 accumulation after 5.5 hrs by Western bot method
T2 sequence (Q9JJF9 whole entry): T1 sequence (whole entry)
In short: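 Mouse whole blood (200 μL) with compound from 20× stock, 0.5% DMSO final, 5.5 h at 37 °C, 5% CO2 with rotation. RBC lysis, washes, lysis in Tris pH 6.8/Triton/deoxycholate buffer; Western blot with rat anti-mouse CD74 (In-1); p8 band intensity normalized to CD74 full-length/β-actin for dose response.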

Mus musculus [22] = test: In vivo inhibition of mouse gamma-secretase assessed as effect on Hes1 mRNA level in thymus up to 100 mg/kg, po administered as single dose by RT-PCR method; format: organism-based; in short: as §2

## Cc1ncc(F)cc1NC(=O)C[C@H](C(=O)N[C@@H]1C(=O)N2CC3(CC3)CN2C(=O)c2ccccc21)C1CC1
Mus musculus [1]
  Activity: Active
Mus musculus [2]
  Activity: Active
Mus musculus [3]
  Druguptake/dose: 264 nM
Rattus norvegicus [4]
  Druguptake/dose: 421 nM
Salmonella typhimurium
  Activity: Non-Toxic
[5]
  concentration at 16 h: 11.8 nM
Rattus norvegicus [6]
  inhibition: Active
[7]
  concentration at 24 h: 1390 nM
[8]
  concentration at 24 h: 860 nM
[9]
  concentration at 24 h: 330 nM
Mus musculus [10]
  Activity: Active
Mus musculus [11]
  Activity: Non-Toxic
[12]
  inhibition: 50%
[13]
  inhibition: inactive

## Cc1ccccc1NC(=O)C[C@@H](C)C(=O)N[C@@H]1C(=O)N2CCCN2Cc2ccccc21
[14]
  solubility thermodynamic at 24 h: 263 µM (≈ 111 µg/mL)
[15]
  concentration at 4 h: 500 nM
[16]
  concentration at 4 h: 2090 nM
[17]
  remaining at 1 h: 70.8%
[18]
  remaining at 1 h: 92%
Mus musculus [19]
  Activity: Active
[20]
  Vd: 1.2 L/kg
[21]
  IC50: 550 nM
Mus musculus [22]
  Activity: Non-Toxic
